Assay results published in ChEMBL document CHEMBL1126685, “Bronchodilator activity of xanthine derivatives substituted with functional groups at the 1- or 7-position” (J Med Chem, 1993).

Assays:
Cavia porcellus [1] = organism: Cavia porcellus; test: Effective concentration required in vitro for tracheal muscle (from male Hartley guinea pigs) relaxation; format: functional; settings: Trachea
How it was run: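 Tracheal ring chains from male Hartley guinea pigs (300–500 g), 37 °C Krebs-Henseleit pH 7.4, 95% O2–5% CO2, 0.5 g tension, spontaneous tone; cumulative compound addition, isotonic recording.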

Cavia porcellus [2] = organism: Cavia porcellus; test: Effective concentration required in vitro for heart stimulation (right atrium) in guinea pig; format: functional; settings: Cardiac atrium
How it was run: (§1)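 Isolated right atrium of male Hartley guinea pigs, 25 °C Krebs-Henseleit gassed 95% O2–5% CO2, 0.5 g tension; cumulative concentrations; beating rate via cardiometer triggered by isometric contraction. EC15 = concentration raising rate 15% above unstimulated; 3–5 experiments.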

Cavia porcellus [3] = test: Bronchodilatory effect, 50% inhibition of spasmogen-induced response in male Hartley guinea pigs on intraduodenal administration; format: functional
How it was run: (§2)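 Urethane-anesthetized (1.5 g/kg ip), ventilated male Hartley guinea pigs; compound suspended in 0.5% carboxymethylcellulose given intraduodenally 5 min before iv acetylcholine 40 μg/kg (jugular, every 15 min, after three stable responses); Konzett–Rossler overflow bronchospasm and carotid-pulse heart rate followed 110 min.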

Cavia porcellus [4] = test: Positive chronotropic effect, 15% increase in heart rate of male Hartley guinea pigs on intraduodenal administration (mean of 3-5 animals); format: functional; how it was run: as §2
Adenosine receptor A1 [5] = molecular target: T1, Adenosine receptor A1 (Cavia porcellus, UniProt P47745); test: Binding affinity against adenosine A1 receptor of cerebral cortex using [3H]CPX as a radioligand; format: tissue-based
T1 sequence (P47745 whole entry): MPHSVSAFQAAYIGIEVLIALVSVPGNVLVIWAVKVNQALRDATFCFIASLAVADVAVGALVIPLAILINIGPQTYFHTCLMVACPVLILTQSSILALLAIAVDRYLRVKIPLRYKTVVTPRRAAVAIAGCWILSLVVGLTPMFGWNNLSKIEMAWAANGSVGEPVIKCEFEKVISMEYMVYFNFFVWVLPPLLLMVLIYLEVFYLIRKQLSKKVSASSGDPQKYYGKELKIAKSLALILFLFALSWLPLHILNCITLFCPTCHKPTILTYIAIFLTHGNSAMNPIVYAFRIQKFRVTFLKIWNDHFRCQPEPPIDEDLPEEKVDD

[6] = Bronchoselectivity expressed as ratio of stimulatory activity in the right atrium (EC15) to relaxant activity in the tracheal muscle (EC50); format: functional, Cardiac atrium
[7] = Bronchoselectivity, ratio of positive chronotropic action (ED15) to bronchodilator action (ED50); format: functional
[8] = molecular target: cyclic AMP phosphodiesterase (guinea pig); test: Inhibition of cyclic AMP-phosphodiesterase ( PDE) in the supernatant of tracheal muscle homogenate
[9] = molecular target: Adenosine A2 receptor (guinea pig); test: Binding affinity against adenosine A2 receptor of striatal membrane using [3H]CGS-21680 as a radioligand
Cavia porcellus [10] = organism: Cavia porcellus; test: In vitro guinea pig heart stimulation (right atrium); format: functional; settings: Cardiac atrium; how it was run: as §1
Adenosine receptor A1 [11] = molecular target: T1, Adenosine receptor A1; test: Binding affinity against Adenosine A1 receptor of cerebral cortex using [3H]-CPX; format: tissue-based

Row | EC50 (Cavia porcellus [1]) | Ki (Adenosine receptor A1 [5]) | Ki [8] | Ki [9] | Ki (Adenosine receptor A1 [11]) | SMILES | EC15 (Cavia porcellus [2]) | ED50 (Cavia porcellus [3]) | ED15 (Cavia porcellus [4]) | Selectivity [6] | Selectivity [7] | EC15 (Cavia porcellus [10])
1 | 4.2 µM | 2.1 µM |  |  |  | CCCn1c(=O)n(CC#N)c(=O)c2[nH]cnc21 | 1.7 µM |  |  |  |  | 
2 | 1.6 µM | 1.7 µM | 27.3 µM | 11.8 µM |  | C=CCn1c(=O)c2[nH]cnc2n(CCC)c1=O | 5.4 µM |  |  | 3.4 |  | 
3 | 12.2 µM | 30 µM | 32.8 µM | > 200 µM |  | CCCn1c(=O)n(C)c(=O)c2c1ncn2CCC(C)=O | > 100 µM |  |  | 8.2 |  | 
4 | 11.2 µM | 15.4 µM |  |  |  | C=CCn1cnc2c1c(=O)n(C)c(=O)n2CCC | 22.4 µM |  |  |  |  | 
5 | 0.07 µM | 1.9 µM | 22.3 µM | 12 µM |  | CCCn1c(=O)n(CCOCC)c(=O)c2[nH]cnc21 | 25.3 µM | 1.7 mg/kg | 20 mg/kg | 361 | 11.8 | 
6 | 0.01 µM |  |  |  | 16.5 µM | CCCCn1c(=O)c2c(ncn2CC(C)=O)n(CCCC)c1=O [DENBUFYLLINE] |  | 5.9 mg/kg | 90 mg/kg |  |  | 6 µM
7 | 20.5 µM | 43.2 µM | 92 µM | > 200 µM |  | CCCn1c(=O)n(CCCN(C)C)c(=O)c2[nH]cnc21 | > 100 µM |  |  | 4.9 |  | 
8 | 31.8 µM | 41.4 µM | 28.7 µM | > 200 µM |  | CCCn1c(=O)n(C)c(=O)c2c1ncn2CCO | > 100 µM |  |  | 3.1 |  | 
9 | 3.5 µM | 11.2 µM | 13 µM | 144 µM |  | CCCn1c(=O)n(CCC(C)=O)c(=O)c2[nH]cnc21 | 27 µM |  |  | 7.7 |  | 
10 | > 100 µM | > 200 µM | 119 µM | > 200 µM |  | CCCn1c(=O)n(C)c(=O)c2c1ncn2CC(N)=O | > 100 µM |  |  | 1 |  | 
11 | 1.6 µM |  |  | 8 µM |  | CCCn1c(=O)n(C)c(=O)c2[nH]cnc21 | 3.3 µM | 4.44 mg/kg | 5.7 mg/kg | 2.1 | 1.3 | 
12 | 5.1 µM | 12 µM | 12.6 µM | 68.7 µM |  | CCCn1c(=O)n(CCCO)c(=O)c2[nH]cnc21 | 26.4 µM |  |  | 5.2 |  | 
13 | > 100 µM | > 200 µM | > 200 µM | > 200 µM |  | CCCn1c(=O)n(C)c(=O)c2c1ncn2CCC(=O)O | > 100 µM |  |  | 1 |  | 
14 | 35.3 µM | 6.6 µM | 16.5 µM | 12.8 µM |  | CCCn1c(=O)n(C)c(=O)c2c1ncn2CC#N | > 100 µM |  |  | 2.8 |  | 
15 | 16.8 µM | 6 µM | 29.9 µM | 5.6 µM |  | C=CCCn1cnc2c1c(=O)n(C)c(=O)n2CCC | 30.6 µM |  |  | 1.8 |  | 
16 | 0.51 µM | 50 µM | 14.1 µM | > 200 µM |  | CCCn1c(=O)n(CCO)c(=O)c2[nH]cnc21 | 2 µM |  |  | 3.9 |  | 
17 | 13.1 µM | 31.5 µM | 56.3 µM | > 200 µM |  | CCCn1c(=O)n(CCC(N)=O)c(=O)c2[nH]cnc21 | 31.2 µM |  |  | 2.4 |  | 
18 | > 100 µM | 39.7 µM |  |  |  | CCCn1c(=O)n(CC(N)=O)c(=O)c2[nH]cnc21 | > 100 µM |  |  |  |  | 
19 | 5 µM |  |  | 43.8 µM |  | CCCn1cnc2c1c(=O)n(C)c(=O)n2CCC | > 100 µM | 27.5 mg/kg | > 100 mg/kg | 20 | > 3.6 | 
20 | 2.7 µM | 4.3 µM | 9 µM | > 200 µM |  | CCCn1c(=O)n(CCN(C)C)c(=O)c2[nH]cnc21 | > 100 µM | 5.65 mg/kg | > 100 mg/kg | 37 | > 17.7 | 
21 | 36.1 µM | 12.4 µM | 72.7 µM | 58.7 µM |  | CCCn1c(=O)n(C)c(=O)c2c1ncn2CCOC | > 100 µM |  |  | 2.8 |  | 
22 | 0.06 µM | 23.1 µM | 16.4 µM |  |  | CCCn1c(=O)n(CCCCC(C)=O)c(=O)c2[nH]cnc21 | 3.6 µM | 2.55 mg/kg | 13.5 mg/kg | 62 | 5.3 | 
23 | 27.6 µM | 88.6 µM | 46 µM | > 200 µM |  | CCCn1c(=O)n(C)c(=O)c2c1ncn2CCC#N | > 100 µM |  |  | 3.6 |  | 
24 | 4.6 µM | 24.3 µM | 136 µM | 22.9 µM |  | CCCn1c(=O)n(C)c(=O)c2c1ncn2CCOCC | > 100 µM | 12.1 mg/kg | 25.2 mg/kg | 21.7 | 2.1 | 

The remaining lines, values behind:

Row | SMILES | EC50 (Cavia porcellus [1]) | Ki (Adenosine receptor A1 [5]) | Ki [8] | Ki [9] | Ki (Adenosine receptor A1 [11]) | EC15 (Cavia porcellus [2]) | ED50 (Cavia porcellus [3]) | ED15 (Cavia porcellus [4]) | Selectivity [6] | Selectivity [7] | EC15 (Cavia porcellus [10])
25 | CC(=O)CCCCn1c(=O)c2c(ncn2C)n(C)c1=O [PENTOXIFYLLINE] | 28.3 µM | 180 µM |  |  |  | 52.4 µM | 43 mg/kg | 39.4 mg/kg |  |  | 
26 | CCCn1c(=O)n(C)c(=O)c2c1ncn2CC(C)=O | 1.9 µM | 95.7 µM | 20.7 µM | > 200 µM |  | 37.5 µM | 1.49 mg/kg | 30 mg/kg | 19.7 | 20.1 | 
27 | CCCn1c(=O)[nH]c(=O)c2nc[nH]c21 [ENPROFYLLINE] |  |  |  |  |  | 18.3 µM |  | 95.1 mg/kg |  |  | 
28 | CCCn1c(=O)n(CC(=O)O)c(=O)c2[nH]cnc21 | 41 µM | > 200 µM | > 200 µM | > 200 µM |  | > 100 µM |  |  | 2.4 |  | 
29 | CCCn1c(=O)n(CCOC)c(=O)c2[nH]cnc21 | 0.7 µM | 2.5 µM | 8.2 µM | 21.6 µM |  | 6.3 µM |  |  | 9 |  | 
30 | CCCn1c(=O)n(C)c(=O)c2c1ncn2CC |  |  |  |  |  | > 100 µM |  |  |  |  | 
31 | CCCn1c(=O)n(CCC(=O)O)c(=O)c2[nH]cnc21 | 21.2 µM | > 200 µM | 60 µM | > 200 µM |  | > 100 µM |  |  | 4.7 |  | 
32 | CCCn1c(=O)c2nc[nH]c2n(CCC)c1=O |  | 0.21 µM |  |  |  | 20 µM | 4.69 mg/kg | 25.5 mg/kg |  |  | 
33 | CCCn1c(=O)n(C)c(=O)c2c1ncn2CCN(C)C | > 100 µM | > 200 µM | 53 µM | > 200 µM |  | > 100 µM |  |  | 1 |  | 
34 | CCCn1c(=O)n(C)c(=O)c2c1ncn2CCCO | 22.6 µM | 112 µM | 26.2 µM | > 200 µM |  | > 100 µM |  |  | 4.4 |  | 
35 | CCCn1c(=O)n(C)c(=O)c2c1ncn2CCCN(C)C | > 100 µM | > 200 µM | > 200 µM | > 200 µM |  | > 100 µM |  |  | 1 |  | 
36 | CCCn1c(=O)n(CCCOC)c(=O)c2[nH]cnc21 | 2.9 µM | 12.4 µM | 48.7 µM | 15.7 µM |  | 31.3 µM | 0.72 mg/kg | 10.7 mg/kg | 10.8 | 14.9 | 
37 | CCCn1c(=O)n(C)c(=O)c2c1ncn2CCC(N)=O | > 100 µM | > 200 µM |  |  |  | > 100 µM |  |  |  |  | 
38 | CCCn1c(=O)n(CC(C)=O)c(=O)c2[nH]cnc21 | 14.9 µM | 11.4 µM | 46.4 µM | > 200 µM |  | 45.7 µM |  |  | 3.1 |  | 
39 | CCCn1c(=O)n(C)c(=O)c2c1ncn2CC(=O)O | > 100 µM | > 200 µM |  |  |  | > 100 µM |  |  |  |  | 
40 | CCCn1c(=O)n(CCC#N)c(=O)c2[nH]cnc21 | 1.7 µM | 15.9 µM | 40.8 µM | 162 µM |  | 4.3 µM |  |  | 2.5 |  | 
41 | CCCn1c(=O)n(CC)c(=O)c2[nH]cnc21 | 1.3 µM |  |  | 3.9 µM |  | 6.1 µM |  |  | 4.7 |  | 
42 | Cn1c(=O)c2nc[nH]c2n(C)c1=O.O [THEOPHYLLINE] |  |  |  |  |  | 62 µM |  | 20.2 mg/kg |  |  | 
